# Screening results: PubChem, several laboratories
# MC4R ag barr: agonists of human melanocortin 4 receptor (MC4R) beta-arrestin; actives 0.98% (n = 360,000); activation, % at 8.9 µM; U2OS MC4R beta-arrestin complementation, luminescence; percent of melanotan II response, DMSO zero; AID 540308; P32245;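 active = activation above a per-plate cutoff, the mean activation of sample wells on that plate plus 3 SD, cut at about 8% in these data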
# MIN6 prolif: induces beta-cell replication in MIN6 cells; MIN6 cells proliferation, ATPlite luminescence, 48 h; cells starved in 0.2% serum; 100% = growth in 10% serum; proliferation, % at 10 µM; actives 0.29% (n = 330,000); AID 2380;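 active = compounds whose signal lies at least 3.5 SD above the mean of all wells on their plate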;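 note: 0% = DMSO-treated cells in low-serum medium and 100% = 10% serum control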
# TMEM16A inh: mouse TMEM16A channel inhibition, primary screen; actives 1.2% (n = 310,000); normalized B-score (activity score, 25-100; higher = stronger inhibition) at 10 µM; Q8BHY3; HEK293 TMEM16A/YFP iodide influx fluorescence, ionomycin;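 active = ratio plate-corrected score three or more library SD toward inhibition, starting fluorescence score within five deviations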;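 note: score derived from kinetic fluorescence span divided by baseline fluorescence per well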
# MC4R antagonist: antagonists of human melanocortin 4 receptor (MC4R). MC4R-expressing cells, MTII-stimulated cAMP, LANCE TR-FRET. P32245. AID 540295. actives 0.48% (n = 360,000). inhibition, % at 6.5 µM;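 active = inhibition above its plate's cutoff, the mean of tested wells on that plate plus 3 SD, cut at about 29% in these data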;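 note: 0% = Melanotan II alone and 100% = Melanotan II plus saturating MCL0020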
#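 Assay system: U2OS-MC4R stable cell line; Also added: Melanotan II; Technique: Eu-cAMP/anti-cAMP TR-FRET, emission 671 nm; Times: 30-min compound, 1-h challenge, 1-h detection, room temperature.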
# ANO1 activ: mouse TMEM16A channel activation, primary screen; actives 0.3% (n = 340,000); Q8BHY3; B-score at 10 µM; HEK293 TMEM16A/YFP-H148Q/I152L, iodide quench fluorescence; stronger effect = lower value;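 active = fluorescence-ratio B-score plate-corrected deviation score at least 3 library SD below zero, with starting fluorescence score within 5 deviations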;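 note: channel opened by trigger with iodide after compound preincubation; score built on the fluorescence ratio of max minus min over baseline; more negative score means more quench and so TMEM16A activation or potentiation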
# m5-HT2A agonist: mouse HTR2A agonism via beta-arrestin recruitment; P35363; actives 0.66% (n = 360,000); CHO-K1 mHTR2A beta-arrestin complementation, luminescence; percent of 30 µM serotonin response; activation, % at 7.6 µM;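 active = activation above a run cutoff, the mean activation of all tested compounds plus 3 SD, cut at about 14% in these data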;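 note: 0% = plate median of compound wells and 100% = 30 µM serotonin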
# Target sequence (P35363 whole entry, looked up): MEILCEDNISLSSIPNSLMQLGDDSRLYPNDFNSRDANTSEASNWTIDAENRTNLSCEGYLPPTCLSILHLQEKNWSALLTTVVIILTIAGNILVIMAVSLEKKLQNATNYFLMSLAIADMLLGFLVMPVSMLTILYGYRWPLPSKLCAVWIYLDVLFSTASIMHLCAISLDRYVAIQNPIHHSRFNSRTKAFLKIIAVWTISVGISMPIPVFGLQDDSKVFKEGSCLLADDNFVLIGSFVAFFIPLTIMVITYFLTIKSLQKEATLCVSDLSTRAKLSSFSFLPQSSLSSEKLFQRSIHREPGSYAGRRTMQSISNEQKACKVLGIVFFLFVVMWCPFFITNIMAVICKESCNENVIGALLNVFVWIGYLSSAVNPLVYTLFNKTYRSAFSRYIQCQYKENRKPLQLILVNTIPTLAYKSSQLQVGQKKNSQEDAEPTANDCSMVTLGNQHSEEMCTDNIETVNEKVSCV
# MC4R barr conf: human MC4R beta-arrestin agonism confirmation; shares compounds with MC4R ag barr; U2OS MC4R beta-arrestin recruitment, luminescence; scaled DMSO 0%, Melanotan II 100%; activation, % at 8.9 µM; actives 31% (n = 2,400);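 active = mean activation across replicates above the hit cutoff set in the earlier primary screen, cut at about 8% in these data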
# MOR DOR agonist: counter-screen for MC4R agonists: agonists of mu-delta opioid heterodimer; shares compounds with MC4R ag barr; U2OS PathHunter beta-arrestin, beta-gal luminescence; percent of deltorphin B response, DMSO zero; activation, % at 9.2 µM; actives 5.8% (n = 2,400); AID 602194;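 active = mean activation across replicates exceeds the hit threshold derived in the earlier primary screen, cut at about 18% in these data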;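 note: 100% = deltorphin B at 0.9 µM final and 0% = DMSO alone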
# The depositor's hits bear a star; i = inactive; . = no result shown. An excerpt weighted towards active compounds, which were near 3.4% of everything screened.
SMILES,MC4R ag barr,MIN6 prolif,TMEM16A inh,MC4R antagonist,ANO1 activ,m5-HT2A agonist,MC4R barr conf,MOR DOR agonist
CC1=CC(C)(C)n2c(O)c(N=NC(N)=S)c3cccc1c32,10.9*,0.8,i,9.3,i,2.9,0.7,2.7
COc1cc(C=NO)nc(-c2ccccn2)c1,1.6,.,.,-0.5,i,2.0,.,.
Cc1cccc(C)c1OC(=O)CSc1nnc(-c2ccccc2O)o1,54.4*,-2.7,i,3.2,i,3.5,8.2*,4.4
CC(C)COC(=O)n1c(=O)oc2cc(S(=O)(=O)N3CCCCC3)ccc21,3.6,1.4,i,1.8,i,0.9,.,.
COC(=O)c1ccc(C2C(Oc3ccccc3)C(=O)N2CCc2ccc(F)cc2)cc1 (centres undefined),19.6*,-2.4,i,10.6,i,3.1,2.6,4.6
Cc1ccccc1OCC(=O)Nc1ccc2c(c1)C(=O)c1ccccc1C2=O,22.1*,1.3,i,1.6,i,3.0,8.9*,4.5
CC1(C(=O)NS(=O)(=O)Cc2cccc(Cl)c2)CCN1C(=O)C1(c2ccc(Cl)cc2)CCC1 (centres undefined),-1.3,.,.,1.4,.,7.3,.,.
C#CCn1c(=NC(=O)c2cccs2)sc2cccc(OCC)c21,23.9*,8.7,i,19.4,i,9.7,3.6,2.2
CC(C)Oc1ccc(CN2CCC2(C)C(=O)Nc2cccc(Oc3ccccc3)c2)cc1 (centres undefined),0.1,.,.,7.8,.,-0.8,.,.
CN(C)C(=O)/C=C\c1cn(-c2ccccc2)nc1-c1ccc2c(c1)OCCO2,-0.4,-1.9,i,9.8,i,0.3,.,.
CCCCn1c(N)c(N(CC(C)C)C(=O)c2ccc(S(=O)(=O)N3CCCCC3)cc2)c(=O)[nH]c1=O,1.0,-2.8,i,3.6,i,-2.3,.,.
Cc1nc(N2CCN(c3ccccc3)CC2)[nH]c(=O)c1C,-0.8,-1.8,i,10.2,i,2.5,.,.
O=C1CC(SC(=Nc2ccccc2)Nc2ccccc2)C(=O)N1c1ccc(Cl)c(Cl)c1 (centres undefined),9.7*,0.0,i,4.5,i,-1.3,3.6,4.7
Cc1ccc(C(=O)NC(=S)Nc2ccc(NC(=O)c3cccc(Cl)c3)cc2)cc1,12.1*,0.0,i,4.5,i,3.6,13.3*,8.3
Cc1ccc(NC(=O)c2c(C(F)(F)F)nn(C)c2SCc2ccc(Cl)cc2)cc1C,3.5,-5.8,i,-1.6,i,-5.2,.,.
COc1ccc(N=C2C(=O)Nc3ccc(C)c(Br)c32)cc1,-1.5,-1.4,i,0.5,i,-3.9,.,.
CCc1ccc(N=C2NC(=O)/C(=C/c3cc(OC)c(OC)c(OC)c3)S2)cc1,0.9,-4.2,i,-11.6,i,0.2,.,.
CC(=O)COc1cc2c(-c3cc4ccccc4o3)cc(=O)oc2cc1C,25.5*,2.1,i,-9.2,i,7.4,1.0,0.6
CN=C(c1ccco1)n1c(=S)nc(-c2ccco2)n(C)c1=S,-0.5,-1.9,i,13.9,i,1.7,.,.
O=c1c2ccccc2sn1-c1ccc(Cl)cc1Cl,0.4,.,.,-3.9,.,2.9,.,.
CN(Cc1ccccc1)C(=O)CSc1nc2ccccc2c(=O)n1Cc1ccco1,-2.0,-1.1,i,12.9,i,-2.5,.,.
COc1ccc(Cl)cc1NC(=O)Cc1c(F)cccc1Cl,15.0*,1.0,i,1.5,i,-3.0,-2.6,2.2
COc1cc(NC(=O)c2cc(OC)c(OC)c(OC)c2)ccc1NC(=O)c1cccs1,0.4,4.6,i,-2.5,i,-0.9,.,.
Cc1ccc(S(=O)(=O)N(C)C[C@@H]2OCc3cn(nn3)CCCC(=O)N([C@H](C)CO)C[C@H]2C)cc1,.,.,.,.,.,-1.4,.,.
COc1ccc(OCC(=O)Nc2cccc(-c3nc4ccccc4o3)c2)cc1,18.9*,-2.5,i,8.2,i,3.4,5.4,3.5
SMILES,MC4R ag barr,MIN6 prolif,TMEM16A inh,MC4R antagonist,ANO1 activ,m5-HT2A agonist,MC4R barr conf,MOR DOR agonist
Cc1oc(S(=O)(=O)N(C)C)cc1C(=O)Nc1ccc(Cl)cc1,-1.0,-1.6,i,16.5,i,-0.8,.,.
CC1CCc2sc(C(=O)Nc3nnc(SCc4ccc(F)cc4)s3)cc2C1 (centres undefined),32.5*,-1.3,i,3.3,i,2.1,12.5*,2.5
O=C(COC(=O)C1CCCN1C(=O)C12CC3CC(CC(C3)C1)C2)c1ccc(Br)cc1 (centres undefined),13.6*,-2.9,i,0.1,i,-3.4,5.2,3.4
NC(c1ccccc1)c1ccncc1 (centres undefined),-0.6,-4.1,i,-2.6,i,5.0,.,.
O=C(COc1c(Br)cc(Br)c2cccnc12)Nc1ccccc1F,12.9*,0.7,i,-1.1,i,-1.2,1.5,2.4
COc1nc(-c2ccccc2)ccc1-c1noc(-c2ccco2)n1,30.9*,-3.5,i,2.2,i,-1.3,0.3,3.4
O=C(Nc1ccc(OC(F)(F)C(F)F)c(NC(=O)c2cccc(F)c2)c1)c1cccc(F)c1,20.9*,0.0,i,13.8,i,-2.4,6.6,4.3
N#Cc1c(-c2ccco2)cc(C2CC2)nc1SCC(=O)c1ccccc1,18.4*,-2.1,i,0.8,i,-0.7,8.2,4.4
CCOC(=O)c1sc(=S)n(C)c1NC(=O)c1ccc(OC)cc1,-1.1,-1.7,i,4.3,i,1.2,.,.
O=C1N(Nc2ccccc2)C(c2ccc(Br)cc2)C12CCCCC2 (centres undefined),24.0*,-2.2,i,-2.0,i,-1.4,10.1*,4.7
COc1ccc(CCNC(=O)COc2ccc(-c3ccc(C#N)cc3)cc2)cc1,18.7*,-1.1,i,0.6,i,-2.8,7.9,27.8*
CC1CCC(C(C)C)C(OC(=O)CSc2nccc(=O)[nH]2)C1 (centres undefined),-0.3,-3.6,i,7.2,i,-1.1,.,.
O=C1CC(SC(=NCc2ccc3c(c2)OCO3)Nc2ccccc2)C(=O)N1c1ccccc1 (centres undefined),21.4*,-4.8,i,5.2,i,4.1,1.5,9.0
Cc1sc2nc(SCC(=O)Nc3ccccc3F)[nH]c(=O)c2c1C,11.8*,-1.4,i,-1.9,i,10.5,2.3,3.5
S=C(Nc1ccccc1)N1CCn2c1nc1ccccc12,24.5*,-1.6,i,-1.7,i,2.3,0.1,.
